Data as given in ChEMBL document CHEMBL3046103, “Antifungal synergistic effect of scopoletin, a hydroxycoumarin isolated from Melia azedarach L. fruits” (J Agric Food Chem, 2005).
Values belong to the molecule of their own block, whether it stands above or below them.

Experiments:
Fusarium verticillioides [1] = assay: Antifungal activity against Fusarium verticillioides assessed as growth inhibition by broth microdilution method
Fusarium incarnatum [2] = assay: Antifungal activity against Fusarium incarnatum assessed as growth inhibition by broth microdilution method; format: functional, organism-based
Fusarium incarnatum [3] = assay: Antifungal activity against Fusarium incarnatum assessed as growth inhibition at 1 mg/mL by broth microdilution method; format: functional; conditions: read-out: GI
Fusarium verticillioides [4] = assay: Antifungal activity against Fusarium verticillioides assessed as growth inhibition by broth microdilution method; format: functional, organism-based
In short: (§1)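 F. verticillioides strain M-7075, a maize isolate, was kept as a monosporic culture on V8 juice medium. Four-day-old spores were suspended at 10^5 spores/mL in glucose-mineral salts medium. Compound in filter-sterilized DMSO (final ≤2-4%) was tested at 0.10–1.70 mg/mL, in duplicate, alongside DMSO and untreated controls. Germination relative to control mycelial growth (100%) was scored visually by inverted microscope. MIC was the lowest concentration giving complete inhibition, and IC50 came from probit analysis.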

Fusarium [5] = assay: Antifungal activity against Fusarium fusiformis assessed as growth inhibition by broth microdilution method; format: functional, organism-based
Fusarium [6] = assay: Antifungal activity against Fusarium fusiformis assessed as growth inhibition at 1 mg/mL by broth microdilution method; format: functional
Fusarium verticillioides [7] = assay: Antifungal activity against Fusarium verticillioides assessed as growth inhibition at 1 mg/mL by broth microdilution method; format: functional
In short: as §1

MIC (Fusarium verticillioides [1]): 1000 µg/mL
SMILES: COc1cc(C2OCC3C(c4ccc(O)c(OC)c4)OCC23)ccc1O (racemic) [(+/-)-PINORESINOL]

MIC (Fusarium verticillioides [1]): 400 µg/mL
SMILES: COc1cc(/C=C/C=O)ccc1O [CONIFERYL ALDEHYDE]

MIC (Fusarium verticillioides [4]): 1500 µg/mL
SMILES: COc1cc2ccc(=O)oc2cc1O [SCOPOLETIN]
IC50 (Fusarium incarnatum [2]): 470 µg/mL
inhibition of growth at 1000 µg/mL (Fusarium incarnatum [3]): 66.2%
IC50 (Fusarium verticillioides [4]): 730 µg/mL
IC50 (Fusarium [5]): 820 µg/mL
inhibition at 1000 µg/mL (Fusarium [6]): 51.8%
inhibition at 1000 µg/mL (Fusarium verticillioides [7]): 90%

MIC (Fusarium verticillioides [1]): 600 µg/mL
SMILES: COc1cc(C=O)ccc1O [VANILLIN]
